Activity calls are given as the source filed them. The calls are words filed in the database; no cut-off is given here.
Experiments:
[1] = biological target: T1, von Hippel-Lindau disease tumor suppressor/Protein arginine N-methyltransferase 5 (Homo sapiens, UniProt O14744+P40337); assay: Induction of VHL-mediated PRMT5 degradation in human MCF7 cells at 0.2 to 5 uM incubated for 6 days by Western blot analysis; assay type: cell-based; details: dose microM 0.2-5, time 6.0 day
Outline: (§1)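 MCF-7 cells treated 6 d (0.2, 1 and 5 μM for initial screen, or indicated concentrations). RIPA lysates immunoblotted for PRMT5. Band intensity quantified by densitometry to derive DC50 and Dmax as mean ± SD from three independent experiments; screening blots representative of at least two.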

[2] = system: MCF7; assay: Antiproliferative activity against human MCF7 cells at 0.1 to 10 uM incubated for 6 days by CellTiter-Glo assay; assay type: functional, cell-based; details: dose microM 0.1-10, time 6.0 day
Outline: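 MCF-7 in DMEM + 10% FBS at 37 °C, 5% CO2. Cells exposed to graded concentrations for 6 d, medium with compound refreshed every other day. CellTiter-Glo luminescence, expressed as viability relative to DMSO control; mean ± SD, n = 3.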

[3] = biological target: T1, von Hippel-Lindau disease tumor suppressor/Protein arginine N-methyltransferase 5; assay: Induction of VHL-mediated PRMT5 degradation in human MCF7 cells at 5 uM incubated for 6 days by Western blot analysis; assay type: cell-based; details: time 6.0 day; outline: as §1
[4] = biological target: PRMT5/MEP50 complex (Homo sapiens, UniProt O14744); assay: Inhibition of human PRMT5/MEP50 assessed as reduction in methyltransferase activity using histone 4 peptide as substrate in presence of [3H]SAM incubated for 30 mins; assay type: protein-complex assay
Outline: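 Radiometric FlashPlate assay tracking transfer of the 3H-methyl group from SAM (1 μM) to biotinylated H4 (1–15) peptide by human PRMT5/MEP50 (5 nM). Compounds were preincubated with enzyme and substrate for 20 min at rt. They were tested at 10 concentrations in threefold serial dilution from 5 μM, in duplicate. IC50 is reported as mean ± SD.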

T1 sequence (O14744 whole entry, looked up): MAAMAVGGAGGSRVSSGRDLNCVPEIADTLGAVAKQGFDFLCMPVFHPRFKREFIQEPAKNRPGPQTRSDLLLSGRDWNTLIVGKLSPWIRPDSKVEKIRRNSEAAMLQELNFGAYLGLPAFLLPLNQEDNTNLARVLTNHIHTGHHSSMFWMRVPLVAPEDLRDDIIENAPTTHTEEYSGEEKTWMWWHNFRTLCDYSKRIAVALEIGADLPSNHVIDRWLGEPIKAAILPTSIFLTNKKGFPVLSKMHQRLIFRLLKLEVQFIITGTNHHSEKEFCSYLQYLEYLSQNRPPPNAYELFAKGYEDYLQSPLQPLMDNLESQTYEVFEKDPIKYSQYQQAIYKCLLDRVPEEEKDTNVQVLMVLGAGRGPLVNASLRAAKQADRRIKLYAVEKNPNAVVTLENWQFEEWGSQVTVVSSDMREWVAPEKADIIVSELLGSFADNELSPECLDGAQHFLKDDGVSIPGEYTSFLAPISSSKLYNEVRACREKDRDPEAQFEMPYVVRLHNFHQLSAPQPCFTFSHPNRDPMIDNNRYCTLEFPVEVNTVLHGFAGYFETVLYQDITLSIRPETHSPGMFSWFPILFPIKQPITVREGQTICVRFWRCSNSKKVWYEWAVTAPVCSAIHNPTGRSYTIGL
T1 sequence (P40337 whole entry, looked up): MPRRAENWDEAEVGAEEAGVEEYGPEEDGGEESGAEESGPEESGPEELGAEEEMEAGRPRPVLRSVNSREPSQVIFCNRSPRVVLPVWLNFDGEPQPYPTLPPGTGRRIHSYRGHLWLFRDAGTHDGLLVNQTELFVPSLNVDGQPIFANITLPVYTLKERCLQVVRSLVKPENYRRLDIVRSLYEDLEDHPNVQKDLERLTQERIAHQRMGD
PRMT5/MEP50 complex, sequence (O14744 whole entry): as the sequence (O14744 whole entry, looked up) above
PRMT5/MEP50 complex, sequence (Q9BQA1 whole entry, further chain): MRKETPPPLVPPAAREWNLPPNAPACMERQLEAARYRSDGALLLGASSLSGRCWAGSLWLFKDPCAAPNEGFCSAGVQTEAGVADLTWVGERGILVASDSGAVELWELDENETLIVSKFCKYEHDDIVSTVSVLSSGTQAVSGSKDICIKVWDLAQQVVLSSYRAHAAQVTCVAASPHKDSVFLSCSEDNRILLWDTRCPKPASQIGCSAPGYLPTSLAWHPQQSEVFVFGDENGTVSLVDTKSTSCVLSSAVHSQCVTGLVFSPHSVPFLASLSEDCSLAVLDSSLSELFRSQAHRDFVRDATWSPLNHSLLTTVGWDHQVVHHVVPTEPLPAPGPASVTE

For `Cc1ncsc1-c1ccc(CNC(=O)[C@@H]2C[C@@H](O)CN2C(=O)[C@@H](NC(=O)CCOCCOCCC(=O)N2CC(Nc3cc(C(=O)NC[C@H](O)CN4CCc5ccccc5C4)ncn3)C2)C(C)(C)C)cc1`, the Activity [1] was “inactive”.
In the case of `Cc1ncsc1-c1ccc(CNC(=O)[C@@H]2C[C@@H](O)CN2C(=O)[C@@H](NC(=O)COCC(=O)N2CC(Nc3cc(C(=O)NC[C@H](O)CN4CCc5ccccc5C4)ncn3)C2)C(C)(C)C)cc1`, the Activity [1] is reported as “inactive”.
For `Cc1ncsc1-c1ccc([C@H](C)NC(=O)[C@H]2C[C@H](O)CN2C(=O)[C@@H](NC(=O)COCCOCCOCCOCCOCC(=O)N2CC(Nc3cc(C(=O)NC[C@H](O)CN4CCc5ccccc5C4)ncn3)C2)C(C)(C)C)cc1`, the Activity [2] was “inactive”, the Activity [3] was “inactive” and the IC50 [4] was 12 nM.
In the case of `Cc1ncsc1-c1ccc(CNC(=O)[C@@H]2C[C@@H](O)CN2C(=O)[C@@H](NC(=O)CCOCCOCCOCCC(=O)N2CC(Nc3cc(C(=O)NC[C@H](O)CN4CCc5ccccc5C4)ncn3)C2)C(C)(C)C)cc1`, the Activity [1] is reported as “inactive”.

— ChEMBL document CHEMBL4725349, “Discovery of First-in-Class Protein Arginine Methyltransferase 5 (PRMT5) Degraders” (J Med Chem, 2020)
